ChEMBL document CHEMBL2380294, “Design, synthesis and biological activity of multifunctional α,β-unsaturated carbonyl scaffolds for Alzheimer's disease” (Bioorg Med Chem Lett, 2013)
pIC50: −log10 of the molar value. Activity calls are given as the source filed them. No cut-off for these calls is given here.

Assays:
[1] = target: T1, Amyloid-beta precursor protein (Homo sapiens, UniProt P05067); assay: Inhibition of amyloid beta (1 to 42) (unknown origin) oligomer dissociation after 16 to 18 hrs by ELISA
T1 sequence (P05067 whole entry): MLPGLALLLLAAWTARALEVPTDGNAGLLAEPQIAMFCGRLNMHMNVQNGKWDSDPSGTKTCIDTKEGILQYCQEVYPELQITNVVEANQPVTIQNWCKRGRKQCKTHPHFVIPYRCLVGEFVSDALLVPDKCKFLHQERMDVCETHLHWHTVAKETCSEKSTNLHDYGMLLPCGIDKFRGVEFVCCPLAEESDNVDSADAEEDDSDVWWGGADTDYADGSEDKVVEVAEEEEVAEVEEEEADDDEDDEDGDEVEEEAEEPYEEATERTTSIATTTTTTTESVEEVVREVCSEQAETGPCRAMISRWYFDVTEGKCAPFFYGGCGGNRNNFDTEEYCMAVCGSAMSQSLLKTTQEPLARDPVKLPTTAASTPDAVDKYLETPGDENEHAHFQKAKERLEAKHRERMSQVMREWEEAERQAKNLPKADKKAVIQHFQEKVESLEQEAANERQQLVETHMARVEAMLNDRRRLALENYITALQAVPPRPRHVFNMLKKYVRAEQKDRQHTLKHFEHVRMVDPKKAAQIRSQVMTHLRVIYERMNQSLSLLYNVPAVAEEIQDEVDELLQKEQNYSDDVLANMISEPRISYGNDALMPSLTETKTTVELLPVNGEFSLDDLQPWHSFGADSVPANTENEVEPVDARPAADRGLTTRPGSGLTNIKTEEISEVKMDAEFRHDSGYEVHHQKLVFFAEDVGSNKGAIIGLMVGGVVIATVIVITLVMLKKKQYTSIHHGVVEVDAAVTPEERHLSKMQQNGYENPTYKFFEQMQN
Procedure, shortened: (§1)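 Disaggregated biotinyl-Aβ(1-42) was diluted in PBS (pH 7.5) to 33.7 nM monomer to preform oligomers. Oligomers (16.8 nM, in PBS + 0.3% Tween 20) were combined with PBS containing the compound and 1% DMSO. The mixture was shaken at 150 rpm at room temperature for 16-18 h. Remaining oligomers were captured on NeutrAvidin and measured by SA-HRP/TMB at OD450.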

[2] = target: T1, Amyloid-beta precursor protein; assay: Inhibition of amyloid beta (1 to 42) (unknown origin) oligomer dissociation at 50 uM after 16 to 18 hrs by ELISA; procedure, shortened: as §1
[3] = target: T1, Amyloid-beta precursor protein; assay: Inhibition of amyloid beta ((1 to 42) (unknown origin) oligomer assembly after 30 mins by biotinyl-streptavidin assay
Procedure, shortened: (§2)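 Biotinyl-Aβ(1-42) was dried from HFIP, disaggregated with TFA for 10 min at room temperature, and taken up in DMSO (500 nM). Monomer was mixed into PBS containing the compound and 1% DMSO at ambient temperature. After 30 min, 0.3% Tween 20 stopped assembly. Oligomers were captured on NeutrAvidin, detected with SA-HRP and TMB, and read at OD450. Solvent control = 100%.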

[4] = target: T1, Amyloid-beta precursor protein; assay: Inhibition of amyloid beta (1 to 42) (unknown origin) oligomer assembly at 50 uM after 30 mins by biotinyl-streptavidin assay; procedure, shortened: as §2
[5] = target: T1, Amyloid-beta precursor protein; assay: Inhibition of amyloid beta (1 to 40) (unknown origin) fibril formation assessed as shorter assemblies at 10 uM after 6 days by atomic force microscopy relative to control
Acetylcholinesterase = Acetylcholinesterase (Homo sapiens, UniProt P22303); assay: Inhibition of AChE (unknown origin) by Ellman method
Acetylcholinesterase, sequence (P22303 whole entry): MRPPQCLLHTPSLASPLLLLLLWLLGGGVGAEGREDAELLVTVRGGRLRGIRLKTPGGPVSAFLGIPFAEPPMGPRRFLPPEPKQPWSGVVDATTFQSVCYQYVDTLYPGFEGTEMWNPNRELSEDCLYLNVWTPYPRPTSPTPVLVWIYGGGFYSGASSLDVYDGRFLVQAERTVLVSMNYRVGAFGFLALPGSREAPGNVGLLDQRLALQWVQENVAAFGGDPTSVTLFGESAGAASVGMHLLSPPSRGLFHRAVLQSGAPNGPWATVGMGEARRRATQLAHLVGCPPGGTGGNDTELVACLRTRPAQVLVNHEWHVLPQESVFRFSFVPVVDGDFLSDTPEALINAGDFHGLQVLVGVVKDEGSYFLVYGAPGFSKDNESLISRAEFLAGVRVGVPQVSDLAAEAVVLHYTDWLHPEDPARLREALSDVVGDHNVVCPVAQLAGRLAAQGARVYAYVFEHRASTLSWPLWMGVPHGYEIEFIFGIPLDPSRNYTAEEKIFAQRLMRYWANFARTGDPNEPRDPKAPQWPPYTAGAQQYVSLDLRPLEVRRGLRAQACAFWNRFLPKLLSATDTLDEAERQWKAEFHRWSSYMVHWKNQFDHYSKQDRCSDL

Cholinesterase = Cholinesterase (Homo sapiens, UniProt P06276); assay: Inhibition of BuChE (unknown origin) by Ellman method
Cholinesterase, sequence (P06276 whole entry): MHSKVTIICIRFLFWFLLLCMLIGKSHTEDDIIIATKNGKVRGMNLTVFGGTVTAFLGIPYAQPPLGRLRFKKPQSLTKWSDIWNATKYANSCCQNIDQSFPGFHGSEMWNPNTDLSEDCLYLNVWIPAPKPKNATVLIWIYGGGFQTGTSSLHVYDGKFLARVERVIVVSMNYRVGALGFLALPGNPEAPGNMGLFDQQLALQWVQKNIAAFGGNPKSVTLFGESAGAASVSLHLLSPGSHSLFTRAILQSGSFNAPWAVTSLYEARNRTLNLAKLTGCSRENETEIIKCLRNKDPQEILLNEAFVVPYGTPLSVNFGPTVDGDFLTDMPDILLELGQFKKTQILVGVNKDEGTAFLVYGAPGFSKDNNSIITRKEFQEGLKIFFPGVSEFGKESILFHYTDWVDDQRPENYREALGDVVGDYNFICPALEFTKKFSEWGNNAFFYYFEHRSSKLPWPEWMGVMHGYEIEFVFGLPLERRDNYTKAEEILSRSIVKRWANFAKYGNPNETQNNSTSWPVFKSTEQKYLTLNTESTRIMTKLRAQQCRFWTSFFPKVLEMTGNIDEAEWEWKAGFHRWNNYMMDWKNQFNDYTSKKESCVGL
Procedure, shortened: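 Equine serum BuChE in 0.1 M phosphate buffer pH 8 with 0.34 mM DTNB, 0.02 unit/mL enzyme and 0.55 mM S-butyrylthiocholine chloride. Inhibitor concentration dependence over 0–50 μM. Percent inhibition versus no-inhibitor control used to derive IC50.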

`COc1ccc2cc(C(=O)CN3CCC(c4ccccc4)CC3)c(=O)oc2c1` showed a pIC50 [1] of 4.54, an inhibition [2] of under 95% and a pIC50 [3] of 4.85. For the same molecule, the inhibition [4] was over 65%.
Molecule `COc1ccc2cc(C(=O)CN3CCC(Cc4ccccc4)CC3)c(=O)oc2c1` has an inhibition [2] of under 95%, a pIC50 [3] of 4.44 and an inhibition [4] of over 65%.
For `COc1ccc2cc(C(=O)CN3CCN(Cc4ccccc4)CC3)c(=O)oc2c1`, the inhibition [5] was “Active”, the inhibition [2] was under 95% and the pIC50 [3] was 4.44. It also gave an inhibition [4] of over 65% and a pIC50 (Acetylcholinesterase) of 5.75.
`COc1ccc2cc(C(=O)CN3CCOCC3)c(=O)oc2c1` was tested, and the pIC50 [1] was 5.30, the inhibition [2] was under 95% and the pIC50 [3] was 4.54. It also gave an inhibition [4] of over 65%.
With `COc1ccc2cc(C(=O)CN3CCN(c4ccccc4)CC3)c(=O)oc2c1` the pIC50 [1] was 5.19, the inhibition [2] was under 95% and the pIC50 [3] was 4.68. It also gave an inhibition [4] of over 65%.
`COc1ccc2cc(C(=O)CN3CCN(c4ccccn4)CC3)c(=O)oc2c1` was tested, and the inhibition [2] was under 95% and the inhibition [4] was over 65%.
With `CCN(CC)Cc1cccc(C(=O)/C=C/c2ccc(-c3ccccc3)cc2)c1` the pIC50 (Cholinesterase) was 5.08.
In the case of `COc1ccc2cc(C(=O)CN3CCN(c4ncccn4)CC3)c(=O)oc2c1`, the pIC50 [1] was 5.40, the inhibition [2] was under 95% and the pIC50 [3] was 6.00. For the same molecule, the inhibition [4] was over 65%.
